Measurements from different studies.
Each line is one published result; the experiments were not run side by side.
PFF0160c E182D: Dihydroorotate dehydrogenase (quinone), mitochondrial (PFF0160c, Plasmodium falciparum, UniProt Q08210, E182D)
Nectin-4: Nectin-4 (Homo sapiens, UniProt Q96NY8)
SIGMAR1: Sigma non-opioid intracellular receptor 1 (SIGMAR1, Homo sapiens, UniProt Q99720)

SMILES | target | test | measurement | result
N[C@@H](C[C@]1(C(=O)O)C[C@H]2OC[C@@H](O)[C@@H](O)[C@H]2O1)C(=O)O | Glutamate receptor ionotropic, kainate 2 (Grik2, Rattus norvegicus, UniProt P42260, A518T) | ligand displacement, radioligand | Ki | 0.061 µM
Oc1cc(NC[C@H]2CCC[C@@H]2NCc2cc(Br)cc(Br)c2)nc2ccccc12 | PFF0160c E182D | enzyme activity, inhibitor, absorbance | IC50 | > 10 µM
CCCC[C@@H]1NC(=O)[C@H](Cc2ccc(O)cc2)NC(=O)[C@@H]2CCCN2C(=O)[C@H](CC(=O)O)NC(=O)[C@H](C)NC(=O)[C@H](Cc2ccccc2)NC(=O)[C@@H]2CSCCC(=O)N3CN(CN(C3)C(=O)CCSC[C@@H](C(=O)N[C@@H](C)C(N)=O)NC1=O)C(=O)CCSC[C@H](NC(=O)[C@H](C)NC(C)=O)C(=O)N[C@@H]([C@@H](C)CC)C(=O)N[C@@H](CCC(=O)O)C(=O)N[C@@H](CCC(=O)O)C(=O)N[C@H](CCCCNC(=O)CCc1cn(CCOCCOCCOCCOCCOCCC(=O)N[C@H]3CSCCC(=O)N4CN5CN(C4)C(=O)CCSC[C@H](NC(=O)[C@@H](CC(=O)O)NC(=O)[C@H](Cc4cccc6ccccc46)NC(=O)[C@@H]4CCCN4C3=O)C(=O)N[C@@H](CCSC)C(=O)N[C@@H](CCCCNC(=N)N)C(=O)N[C@@H](CC(=O)O)C(=O)N[C@@H](Cc3c[nH]c4ccccc34)C(=O)N[C@@H](CO)C(=O)N[C@@H]([C@@H](C)O)C(=O)N3CCC[C@H]3C(=O)N3C[C@H](O)C[C@H]3C(=O)N[C@@H](Cc3c[nH]c4ccccc34)C(=O)N[C@H](C(N)=O)CSCCC5=O)nn1)C(=O)N[C@@H](CCC(N)=O)C(=O)N[C@@H](Cc1ccc(O)cc1)C(=O)N2 | Nectin-4 | binding, SPR | Kd | 0.0022 µM
CN(C)CCOC(C)(c1ccccc1)c1ccccn1 (stereo not shown) | SIGMAR1 | ligand displacement, radioligand | Ki | > 10 µM
CCCC[C@@H]1NC(=O)[C@H](Cc2ccc(O)cc2)NC(=O)[C@@H]2CCCN2C(=O)[C@H](CC(=O)O)NC(=O)[C@H](C)NC(=O)[C@H](Cc2ccccc2)NC(=O)[C@@H]2CSCCC(=O)N3CN(CN(C3)C(=O)CCSC[C@@H](C(N)=O)NC1=O)C(=O)CCSCCC(=O)N[C@@H](CC(C)(C)C)C(=O)N1CCC[C@H]1C(=O)N[C@@H](CCC(=O)O)C(=O)N[C@H](CCCCNC(=O)CCc1cn(CCOCCOCCOCCOCCOCCC(=O)N[C@H]3CSCCC(=O)N4CN5CN(C4)C(=O)CCSC[C@H](NC(=O)[C@@H](CC(=O)O)NC(=O)[C@H](Cc4cccc6ccccc46)NC(=O)[C@@H]4CCCN4C3=O)C(=O)N[C@@H](CCSC)C(=O)N[C@@H](CCCCNC(=N)N)C(=O)N[C@@H](CC(=O)O)C(=O)N[C@@H](Cc3c[nH]c4ccccc34)C(=O)N[C@@H](CO)C(=O)N[C@@H]([C@@H](C)O)C(=O)N3CCC[C@H]3C(=O)N3C[C@H](O)C[C@H]3C(=O)N[C@@H](Cc3c[nH]c4ccccc34)C(=O)N[C@H](C(N)=O)CSCCC5=O)nn1)C(=O)N1CCC[C@H]1C(=O)N[C@@H](Cc1ccc(O)cc1)C(=O)N2 | Nectin-4 | binding, SPR | Kd | 0.0014 µM
CN1CCN(C2=Nc3cc(Cl)ccc3Nc3ccccc32)CC1 | SIGMAR1 | ligand displacement, radioligand | Ki | > 10 µM
CCC(c1ccccc1)c1nn2c(-c3cccs3)nnc2s1 (stereo not shown) | PFF0160c E182D | enzyme activity, inhibitor, absorbance | IC50 | 0.171 µM
CN1CCN(C2=Nc3ccccc3Oc3ccc(Cl)cc32)CC1 | SIGMAR1 | ligand displacement, radioligand | Ki | > 10 µM
COc1nc(NCC(C)C)nc(Oc2ccc(=O)n(Cc3ccccc3)n2)n1 | PFF0160c E182D | enzyme activity, inhibitor, absorbance | IC50 | 4.64 µM
CCCC[C@@H]1NC(=O)[C@H](Cc2ccc(O)cc2)NC(=O)[C@@H]2CCCN2C(=O)[C@H](CC(=O)O)NC(=O)[C@H](C)NC(=O)[C@H](Cc2ccccc2)NC(=O)[C@@H]2CSCCC(=O)N3CN(CN(C3)C(=O)CCSC[C@H](NC(C)=O)C(=O)N[C@@H](CC(C)(C)C)C(=O)N3CCC[C@H]3C(=O)N[C@@H](CCC(=O)O)C(=O)N[C@H](CCCCNC(=O)CCc3cn(CCOCCOCCOCCOCCOCCC(=O)N[C@H]4CSCCC(=O)N5CN6CN(C5)C(=O)CCSC[C@H](NC(=O)[C@@H](CC(=O)O)NC(=O)[C@H](Cc5cccc7ccccc57)NC(=O)[C@@H]5CCCN5C4=O)C(=O)N[C@@H](CCSC)C(=O)N[C@@H](CCCCNC(=N)N)C(=O)N[C@@H](CC(=O)O)C(=O)N[C@@H](Cc4c[nH]c5ccccc45)C(=O)N[C@@H](CO)C(=O)N[C@@H]([C@@H](C)O)C(=O)N4CCC[C@H]4C(=O)N4C[C@H](O)C[C@H]4C(=O)N[C@@H](Cc4c[nH]c5ccccc45)C(=O)N[C@H](C(N)=O)CSCCC6=O)nn3)C(=O)N3CCC[C@H]3C(=O)N[C@@H](Cc3ccc(O)cc3)C(=O)N2)C(=O)CCSC[C@@H](C(N)=O)NC1=O | Nectin-4 | binding, SPR | Kd | 0.002 µM
CC1CCN(CCCC(=O)c2ccc(F)cc2)CC1 | SIGMAR1 | ligand displacement, radioligand | Ki | 0.0101 µM
CCCC[C@@H]1NC(=O)[C@H](Cc2ccc(O)cc2)NC(=O)[C@@H]2CCCN2C(=O)[C@H](CC(=O)O)NC(=O)[C@H](C)NC(=O)[C@H](Cc2ccccc2)NC(=O)[C@@H]2CSCCC(=O)N3CN(CN(C3)C(=O)CCSCCC(=O)N[C@@H](CC(C)(C)C)C(=O)N3CCC[C@H]3C(=O)N[C@@H](CCC(=O)O)C(=O)N[C@H](CCCCNC(=O)CCc3cn(CCOCCOCCOCCOCCOCCC(=O)N[C@H]4CSCCC(=O)N5CN6CN(C5)C(=O)CCSC[C@H](NC(=O)[C@@H](CC(=O)O)NC(=O)[C@H](Cc5cccc7ccccc57)NC(=O)[C@@H]5CCCN5C4=O)C(=O)N[C@@H](CCSC)C(=O)N[C@@H](CCCCNC(=N)N)C(=O)N[C@@H](CC(=O)O)C(=O)N[C@@H](Cc4c[nH]c5ccccc45)C(=O)N[C@@H](CO)C(=O)N[C@@H]([C@@H](C)O)C(=O)N4CCC[C@H]4C(=O)N4C[C@H](O)C[C@H]4C(=O)N[C@@H](Cc4c[nH]c5ccccc45)C(=O)N[C@H](C(N)=O)CSCCC6=O)nn3)C(=O)N3CCC[C@H]3C(=O)N[C@@H](Cc3ccc(O)cc3)C(=O)N2)C(=O)CCSCCNC1=O | Nectin-4 | binding, SPR | Kd | 0.001 µM
O=C(c1ccc(F)cc1)C1CCN(C2Cc3ccccc3CC2O)CC1 (single isomer, unassigned; (-)) | Vesicular acetylcholine transporter (SLC18A3, Homo sapiens, UniProt Q16572) | ligand displacement, radioligand | Ki | 0.0247 µM
